According to the EternaBench riboswitch data:

Columns and labels:
[1] = test system: MS2 coat protein; assay: apparent Kd, MS2 coat protein; higher = weaker binding; RNA-MaP array; theophylline 2 mM where present
Summary of the method: (§1)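 The apparent Kd is reported as the median of filtered per-cluster binding-curve fits. To get these curves, designs transcribed by stalled E. coli RNA polymerase on Illumina sequencing-chip clusters were titrated with SNAP-549-labelled MS2 coat protein from 0.7 or 1.5 nM, doubling to 3 µM. Titrations were run without and then with constant ligand in 100 mM Tris-HCl pH 7.5, 80 mM KCl, 4 mM MgCl2, BSA, DTT, yeast tRNA and Tween-20, and green signal was normalised to red-channel RNA signal and control-cluster median Fmax.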

[2] = test system: MS2 coat protein; assay: apparent Kd, MS2 coat protein; higher = weaker binding; RNA-MaP array; tryptophan 2.4 mM where present
Summary of the method: as §1

[3] = designed as: OFF switch for theophylline, no ligand
[4] = ligand present: theophylline, designed as: OFF switch for theophylline
[5] = designed as: ON switch for theophylline, no ligand
[6] = ligand present: theophylline, designed as: ON switch for theophylline
[7] = designed as: OFF switch for tryptophan, no ligand
[8] = ligand present: tryptophan, designed as: OFF switch for tryptophan
[9] = designed as: ON switch for tryptophan, no ligand
[10] = ligand present: tryptophan, designed as: ON switch for tryptophan

Sequence	apparent Kd [1, 3] [µM]	apparent Kd [1, 4] [µM]	apparent Kd [1, 5] [µM]	apparent Kd [1, 6] [µM]	also measured
AAAACACAUGAGGAUCACCCAUGUCGUGAUACCAGUCAACAUGAGGACCCUUGGCAGCAUAAAAUGGGUAACAUGAGGAUAACCC	0.0896	0.146	–	–	–
AAACAUGAGGAUCACCCAUGUUCAAUAGAUACCAGUGAUACGGUGCACCCUUGGCAGCUGUUGCUGAGUGAUGGUUCCCUCGGUA	–	–	0.029	0.0373	–
AAAUAAAUCACAUGAGGAUCACCCAUGGAUACCAGGCCUGGAAACAGCCCUUGGCAGCCACAUGAGGAUCACCCAUGUGCUAAAU	0.19	0.198	–	–	–
AAUAUAAGUGUAAUUUUAUGUAUCUCUGAUACCAGACCCUCAUGUGUCCCUUGGCAGCAGUAACAUGAGGAUCACCCAUGUAAAA	–	–	0.0654	0.31	–
AAUUGGGUUGGUGAGGUGGUUGGAGGCGAUACCAGCGUGGAAACACGCCCUUGGCAGCGCCAGGACAUGAGGAUCACCCAUGUUC	0.0227	0.0352	–	–	–
ACAUGAAGAACAGCGGUGGGCGCGCUCGAUACCAGUACUUUAAAAUACCCUUGGCAGCGACAUGAGGAUCACCCAUGUGAGAUGA	0.0153	0.0286	–	–	–
ACAUGAAGAACAGCGGUGGGCGCGCUCGAUACCAGUACUUUGAUUUACCCUUGGCAGCGACAUGAGGAUCACCCAUGUGAGAUGA	0.018	0.0276	–	–	–
ACAUGAGGAUCACCCAUGUGCCGAGUUGAUACCAGACCCGCACUAGUCCCUUGGCAGCAACUACGUGUGGGACACCCAUGUUAAG	0.0544	0.0713	–	–	–
ACAUGAGGAUCACCCAUGUUCCUCAUUGAUACCAGUGAAAGAAGACGCCCUUGGCAGCGAGAAGAAGAAGAAGAAGUUUUUUUUU	0.606	1.34	–	–	–
ACCUACACGGAAACGUGUAGAAGUAAUGAUACCAGCAUGGAAACAUGCCCUUGGCAGCGUUACAUGAGGAUCACCCAUGUAUGUU	0.0148	0.0324	–	–	–
ACGACAUGAGGAUCACCCAUGUAAGGUGAUACCAGACGAAGUAAUGUCCCUUGGCAGCACAAGCAUAGUUGCGAUUAUUGUACGA	–	–	0.438	0.158	–
ACGACGCAUAGUGAUACCAGCACAACAUGAGGAUCACCCAUGUCACUUAUGUAGUAAUAAUGCCCUUGGCAGCACUAUGCGUCAG	–	–	0.0552	0.0656	–
ACGCUGAUUGAUUACAAUCAGCGAAAAGAUACCAGUGGGUAAUCCCACCCUUGGCAGCUUAAACAUGAGGAUCACCCAUGUGGUA	–	–	0.0745	0.123	–
AGACAUGAGGAUCACCCAUGUAGCACGGAUACCAGAUCCAGAUGUAUCCCUUGGCAGCUGUGGUACAGCGUUGCAACGCUCCUAG	0.0207	0.0281	–	–	–
AGACAUGAGGAUCACCCAUGUAGUACGGAUACCAGAUCCAGAUGUAUCCCUUGGCAGCUGUGGUACAGCGUUACAUCGCUCCUAG	0.0151	0.0194	–	–	–
AGACAUGAGGAUCACCCAUGUAGUAUGGAUACCAGAUCCAGAUUUAUCCCUUGGCAGCUGUGGUACAGCGUUGGAUCGCUCCUAG	0.0265	–	–	–	–
AGCACACAUCCUGAUACCAGAGACAUGAGGAUCACCCAUGUCCGAUCGUCCUGCCUCAGACUCCCUUGGCAGCAGGAUGUGUGCU	0.0131	0.0324	–	–	–
AGCAGUACAACAGAUACCAGACUUUUCAUGCCUUUAAUUACAUGAGGAUCACCCAUGUUUGUCCCUUGGCAGCUGUUGUACUGCA	0.0419	0.111	–	–	–
AGCGACAUGCGUGAUACCAGCUACAUGAGGAUCACCCAUGUAAGUAGGAAACUACUGUGUAGCCCUUGGCAGCACAGUGCAUGUC	0.00948	0.0267	–	–	–
AGUACUCGAACGGAUACCAGCCGGACAUGAGGAUCACCCAUGUCCUACCUAUGUUCGGUUGGCCCUUGGCAGCCGUUCGUGUACA	–	–	0.215	0.051	–
AGUCUAUGGAGAGAUACCAGUGAGAGCCAUAGACAUGAGGAUCACCCAUGUGACAUGGAUCACCCUUGGCAGCUCAACGAGCUCU	–	–	0.126	0.0202	–
AGUGUUGUAACUGAUACCAGACCUUUGCUUAUACAUGAGGAUCACCCAUGUAAAAUGGCGGUCCCUUGGCAGCAGAGAAGACGCA	–	–	0.0401	0.0122	–
AUAACAUGAGGAUCACCCAUGUAGAGUGAUACCAGACUAUGUAAUGUCCCUUGGCAGCACAAGUAAAGUUAUAAAUAAUGAUAGA	–	–	0.157	0.0272	–
AUCUGUAUGUUUUCGUGUUUUAUUACAGAUACCAGACUAUACGUUGUCCCUUGGCAGCUGGAUGACAUGAGGAUCACCCAUGUUG	0.0335	0.0366	–	–	–
AUGUCAUUGGUGUAGCUGUGAAGUGGCGAUACCAGCGUGGAAACACGCCCUUGGCAGCGCCAAAACAUGAGGAUCACCCAUGUUA	0.0223	0.156	–	–	–
AUGUCGUUGAAUAUAGCGGCUUGGAGUGAUACCAGUAUGAUCCAAUACCCUUGGCAGCAUAACAUGAGGAUCACCCAUGUUCCAG	–	–	0.0213	0.0316	–

Sequence	apparent Kd [1, 3] [µM]	apparent Kd [1, 4] [µM]	apparent Kd [1, 5] [µM]	apparent Kd [1, 6] [µM]	also measured
AUUAAUAGUUGUGAUACCAGACGAACAUGAGGAUCACCCAUGUAACUUAAGAGUGUUGAUGUCCCUUGGCAGCACUGUUUAGUUA	–	–	0.108	0.0878	–
AUUCCAUUGGUGCAGUUGUUAAAUGGCGAUACCAGCGUGGAAACACGCCCUUGGCAGCGCCAAAACAUGAGGAUCACCCAUGUUA	0.061	0.12	–	–	–
CAUACUUUAGUAUGUUAUGUGGACAGUGAUACCAGAUACGAAAGUAUCCCUUGGCAGCACAACAUGAGGAUCACCCAUGUAAUUU	–	–	0.0261	0.0156	–
CCGCCCACGAAUGAUACCAGCUAAAAUCAUGUACCAGACACAUGAGGAUCACCCAUGUAAAGCCCUUGGCAGCGUACGCCACCCG	0.0235	0.0264	–	–	–
CCUAUGACAUGAGGAUCACCCAUGUUGGAUACCAGCGCAUGAGGACGCCCUUGGCAGCCAAUGAACAUGAGGAUACAUGAGGAUC	–	–	0.0445	0.185	–
CGAAUACUGAGUGAUACCAGUGAAAGAUAACUGUAUACACAUGAGGAUCACCCAUGUACACACCCUUGGCAGCACACUAGAUCGA	–	–	0.0333	0.0174	–
CGAGUUCGCUGAUGGGCUACGUCAGGUGAUACCAGCCACUCCCGCGGCCCUUGGCAGCACAUGAGGAUCACCCAUGUAGAGCUUG	0.0136	0.238	–	–	–
CGGUUUGUGAUGGAUACCAGCAGAGAAAAUGUUUAUCCUGACAUGAGGAUCACCCAUGUGUGCCCUUGGCAGCUGUUGUGGGCUG	0.0562	0.0754	–	–	–
CGGUUUGUGAUGGAUACCAGCAGAGUGAAUGUUUAUCCUGACAUGAGGAUCACCCAUGUGUGCCCUUGGCAGCUGUUGUGGGCUG	0.0635	0.0894	–	–	–
CUAGGAAACUAGUAAGGGUGGUAUAGAGAUACCAGUACAGAAAUGUACCCUUGGCAGCUCACUGCAACAUGAGGAUCACCCAUGU	0.0323	0.102	–	–	–
CUGCCAUGCAGAGAUACCAGUGAGCUCAAAACAUGAGGAUCACCCAUGUAAAUUGCCGAUCACCCUUGGCAGCUCUGCAUGGCAG	–	–	0.00978	0.00784	–
GAACAUGAGGAUCACCCAUGUAAAACAGAUACCAGUGAUAUAAUACACCCUUGGCAGCUGAAGCUGAAUAAUAAUUCCCUCAAGC	–	–	0.0148	0.0164	–
GAGCUGAUGUAGAAAUUUUAUUUAUGAGAUACCAGUACAGAAAUGUACCCUUGGCAGCUCAAUUUUACAUGAGGAUCACCCAUGU	0.0121	0.0134	–	–	–
GAUACCAUGAUCCUCCUGGUAUCGGCUGAUACCAGCCAGCUGACUGGCCCUUGGCAGCAGCAUACAUGAGGAUCACCCAUGUUAA	–	–	0.0883	0.267	–
GAUGAAGUAACUGAUACCAGUGUACUGACAUGAGGAUCACCCAUGUUGGGUUUUGUUGUACACCCUUGGCAGCAGAAUCUUUAUC	0.0523	0.0849	–	–	–
GCGAUACGUACUGAUACCAGAGACAUGAGGAUCACCCAUGUCCCAUGAUCAUACCUCAGACUCCCUUGGCAGCAGGAUAAGUGAG	0.0112	0.0183	–	–	–
GGUGGCGGGACUGAUACCAGCCACCACCGAUAGACCACAUGAGGAUCACCCAUGUUGGGUGGCCCUUGGCAGCAGUCUUGCUGCU	–	–	0.542	0.63	–
GUAAAUGUGACGGAUACCAGCGUGUUGUAGAACAUGAGGAUCACCCAUGUAGUGAUCAUGCGCCCUUGGCAGCUGGUAUGUUUGU	–	–	0.474	0.841	–
UAUAAAAUAACAGAUACCAGCGUGUUAUAAAACAUGAGGAUCACCCAUGUAGUGAUCAAGCGCCCUUGGCAGCUGGUAUUUUAUA	–	–	0.101	0.126	–
UAUAACAUGAGGAUCACCCAUGUAAGUGAUACCAGAUAAAUAAUAGUCCCUUGGCAGCAUAUUGGGAAAGUGUAUAAUAUAUAUU	–	–	0.0522	0.057	–
UAUCGUCAGACGGCCGCCACUAGAACAUGAGGAUCACCCAUGUACUAGUGGCAUACCUCAUGAACUAGGACCGGGUCUGACGAAU	–	–	–	–	apparent Kd [2, 7]: 0.00933 µM; apparent Kd [2, 8]: 0.00925 µM
UAUCGUCAGACGGCCGCCACUAGAACAUGAGGAUCACCCAUGUAGGCGGCCGAUUCCUCAUUAACUAGGACCGGGUCUGACGAAU	–	–	–	–	apparent Kd [2, 7]: 0.00813 µM; apparent Kd [2, 8]: 0.00967 µM
UCAGAUGAGGCGGCCGCCACUCGCGGAUAACGAUAGAUUAACAUGAGGAUCACCCAUGUGUCAUGGAGGACCGGGCCCAUGACAU	–	–	–	–	apparent Kd [2, 9]: 0.0279 µM; apparent Kd [2, 10]: 0.0237 µM
UGGUACUAGGCGGCCGCCACUGGGAGAUACAUGAGGAUCACCCAUGUUUAAUGCCGAGAGGCAACUAGGACCGGGCCUAGUACAU	–	–	–	–	apparent Kd [2, 9]: 0.117 µM; apparent Kd [2, 10]: 0.0265 µM
UGUACCAUGUCGGCCGCCACUCAUGAUAAACAUGAGGAUCACCCAUGUAGCGUCAAAGACGCUAUGAGGACCGGGACAUGGUACU	–	–	–	–	apparent Kd [2, 9]: 0.035 µM; apparent Kd [2, 10]: 0.0122 µM
UUCAGCUAGUCGGCCGCCACUACAUGAGGAUCACCCAUGUAAUCCUAACACUGCUUCGGCAGUGGUAGGACCGGGACUAGCUGAG	–	–	–	–	apparent Kd [2, 7]: 0.0106 µM; apparent Kd [2, 8]: 0.0171 µM
